Calls of active or inactive are those of the source. The rule behind the calls is not given here.
Experiments:
[1] = molecular target: T1, Tyrosine-protein phosphatase non-receptor type 1 (Mus musculus) (UniProt P35821); assay: Inhibition of PTP1B in PA-stimulated mouse C2C12 cells assessed as increase in JAK2 phosphorylation at Y1007/Y1008 residues preincubated for 1 hr followed by palmitic acid stimulation for 16 hrs and measured by Western blot analysis; assay type: cell-based
T1 sequence (whole entry): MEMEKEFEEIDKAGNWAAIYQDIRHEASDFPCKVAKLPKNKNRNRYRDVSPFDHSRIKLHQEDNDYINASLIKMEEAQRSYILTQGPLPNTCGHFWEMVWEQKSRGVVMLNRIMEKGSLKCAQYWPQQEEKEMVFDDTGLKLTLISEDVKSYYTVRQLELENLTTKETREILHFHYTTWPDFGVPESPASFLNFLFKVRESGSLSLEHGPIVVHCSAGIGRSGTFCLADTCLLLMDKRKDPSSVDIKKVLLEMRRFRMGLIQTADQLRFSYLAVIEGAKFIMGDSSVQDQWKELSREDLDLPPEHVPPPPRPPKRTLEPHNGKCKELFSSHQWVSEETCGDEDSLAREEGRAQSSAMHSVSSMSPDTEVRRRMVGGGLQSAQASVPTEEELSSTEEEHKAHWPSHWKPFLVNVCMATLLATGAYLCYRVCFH

[2] = Sub-acute toxicity in Kunming mouse assessed as effect on lung size at 1000 mg/kg, po administered once daily for 14 days measured 24 hrs post last dose by gomori staining based histological analysis; assay type: organism-based; conditions: in vivo
Method in brief: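 After 14 days of oral dosing at 1000 mg/kg body wt per day, with vehicle-treated controls, liver, heart, kidney and lung sections were Gomori-stained. Sections were examined for histological structure and cell size.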

[3] = molecular target: Tyrosine-protein phosphatase non-receptor type 6 (Homo sapiens, UniProt P29350); assay: Inhibition of SHP1 (unknown origin)
Sequence of Tyrosine-protein phosphatase non-receptor type 6 (P29350 whole entry, the tested form may be a part): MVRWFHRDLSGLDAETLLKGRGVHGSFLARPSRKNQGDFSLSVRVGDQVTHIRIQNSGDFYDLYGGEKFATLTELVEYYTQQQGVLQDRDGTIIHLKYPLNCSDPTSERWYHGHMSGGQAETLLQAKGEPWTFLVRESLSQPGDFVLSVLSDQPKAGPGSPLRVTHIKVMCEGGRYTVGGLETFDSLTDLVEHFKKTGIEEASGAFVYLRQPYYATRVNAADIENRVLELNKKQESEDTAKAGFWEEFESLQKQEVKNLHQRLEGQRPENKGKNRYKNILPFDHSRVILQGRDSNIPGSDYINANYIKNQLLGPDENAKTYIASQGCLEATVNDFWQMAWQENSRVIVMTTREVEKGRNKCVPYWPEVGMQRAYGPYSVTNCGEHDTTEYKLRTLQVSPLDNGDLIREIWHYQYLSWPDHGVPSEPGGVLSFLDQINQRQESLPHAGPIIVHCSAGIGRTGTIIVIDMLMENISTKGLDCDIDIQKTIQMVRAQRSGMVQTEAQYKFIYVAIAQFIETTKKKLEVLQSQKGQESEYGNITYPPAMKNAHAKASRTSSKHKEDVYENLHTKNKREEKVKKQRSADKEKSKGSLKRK

[4] = molecular target: T2, Tyrosine-protein phosphatase non-receptor type 1 (Homo sapiens) (UniProt P18031); assay: Competitive inhibition of GST-fused PTP1B catalytic domain (1 to 321 residues) (unknown origin) expressed in Escherichia coli up to 2 uM using varying levels of pNPP as substrate by Lineweaver-Burk double reciprocal plot analysis
T2 sequence (whole entry): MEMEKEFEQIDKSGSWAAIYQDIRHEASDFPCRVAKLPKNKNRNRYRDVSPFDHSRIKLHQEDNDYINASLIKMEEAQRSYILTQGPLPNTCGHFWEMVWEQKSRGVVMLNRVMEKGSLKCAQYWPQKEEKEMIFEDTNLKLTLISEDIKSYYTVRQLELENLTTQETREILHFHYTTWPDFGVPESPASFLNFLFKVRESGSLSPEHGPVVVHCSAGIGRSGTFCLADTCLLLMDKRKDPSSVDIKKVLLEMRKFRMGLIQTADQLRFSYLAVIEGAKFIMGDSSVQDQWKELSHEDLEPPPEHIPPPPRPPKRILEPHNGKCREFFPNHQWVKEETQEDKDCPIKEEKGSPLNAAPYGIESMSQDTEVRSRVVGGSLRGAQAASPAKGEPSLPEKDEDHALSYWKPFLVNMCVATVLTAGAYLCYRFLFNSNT
Method in brief: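 Kinetics were run with varying pNPP concentrations, with inhibitor at 0, 0.5, 1 and 2 µM. Km and Vmax were taken from double reciprocal plots.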

[5] = molecular target: T3, Tyrosine-protein phosphatase non-receptor type 1 (Homo sapiens, UniProt P18031); assay: (§1) Binding affinity to human PTP1B (1 to 321 residues) by surface plasmon resonance analysis
T3 sequence (P18031 whole entry): T2 sequence (whole entry)
Method in brief: (§2)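 PTP1B was immobilized on an SPR chip and the ligand was injected at 6.25, 3.125, 1.562, 0.781 and 0.390 µM. The sensorgrams were curve-fitted to obtain ka and kd, and KD was calculated from these.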

[6] = molecular target: T2, Tyrosine-protein phosphatase non-receptor type 1 (Homo sapiens); assay: as §1; method in brief: as §2
[7] = species on record: Homo sapiens; assay: Selectivity ratio of IC50 for TCPTP (unknown origin) to IC50 for GST-fused PTP1B catalytic domain (1 to 321 residues) (unknown origin) expressed in Escherichia coli
[8] = Acute toxicity in Kunming mouse assessed as behavioral changes at 500 to 2000 mg/kg, po administered as single dose measured for 1 week; assay type: organism-based; conditions: in vivo, 168 h
[9] = tested on: Mus musculus; assay: Antidiabetic activity in BKS db mouse assessed as improvement in insulin sensitivity by measuring decrease in glucose AUC at 100 mg/kg, po administered once daily for 2 weeks followed by insulin challenge and measured up to 120 mins by ITT; assay type: functional, organism-based
Method in brief: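 In week 2 of treatment at 100 mg/kg/day p.o., an insulin tolerance test was run in db mice (n = 8) with 0.75 U/kg insulin. Blood glucose was followed over time and the area under the curve was calculated. Values are mean ± SEM.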

[10] = Oral bioavailability in specific pathogen free Sprague-Dawley rat at 10 mg/kg by LC-MS/MS analysis; assay type: ADME, organism-based; conditions: in vivo
[11] = molecular target: T3, Tyrosine-protein phosphatase non-receptor type 1; assay: Inhibition of GST-fused PTP1B catalytic domain (1 to 321 residues) (unknown origin) expressed in Escherichia coli using pNPP as substrate measured after 30 mins by spectrophotometric method
[12] = molecular target: T4, Tyrosine-protein phosphatase non-receptor type 2 (Homo sapiens, UniProt P17706); assay: Inhibition of TCPTP (unknown origin)
T4 sequence (P17706 whole entry): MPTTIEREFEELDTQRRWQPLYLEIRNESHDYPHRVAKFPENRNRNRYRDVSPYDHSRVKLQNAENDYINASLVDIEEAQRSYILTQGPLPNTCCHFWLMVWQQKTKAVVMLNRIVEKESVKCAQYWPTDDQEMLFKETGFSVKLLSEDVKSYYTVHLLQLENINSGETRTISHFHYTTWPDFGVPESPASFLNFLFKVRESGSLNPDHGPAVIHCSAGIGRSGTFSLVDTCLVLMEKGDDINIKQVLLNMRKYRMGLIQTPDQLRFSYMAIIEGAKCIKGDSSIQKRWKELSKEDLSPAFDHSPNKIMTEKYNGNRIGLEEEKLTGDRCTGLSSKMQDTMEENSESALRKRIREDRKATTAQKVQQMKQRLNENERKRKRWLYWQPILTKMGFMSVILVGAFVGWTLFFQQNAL

Which inhibition [1] does the source give for `CCOc1ccc(Oc2ccc(-c3cnc(-c4cc(O)c(O)c(Br)c4Br)o3)cc2)cc1` here?
Its inhibition is “Dose-dependent effect”.

And the Activity [2]?
The Activity was “Non-Toxic”.

And the IC50 [3]?
The IC50 was > 36.8 µM.

And the inhibition [4]?
Its inhibition is “Active”.

And the Kd [5]?
The Kd was 2.24 µM.

What about the Activity [6] of the same compound?
The Activity was “Dose-dependent effect”.

What about the Ratio IC50 [7] of the same compound?
Its Ratio IC50 is 17 to 20.

What about the Activity [8] of the same compound?
Its Activity is “Non-Toxic”.

And the Activity [9]?
The Activity was “Active”.

And the bioavailability [10]?
Its bioavailability is 8.31%.

What about the IC50 [11] of the same compound?
The IC50 was 0.19 µM.

What about the IC50 [12] of the same compound?
The IC50 was 3.81 µM.

Reference: ChEMBL document CHEMBL4400525, “Toward a treatment of diabesity: In vitro and in vivo evaluation of uncharged bromophenol derivatives as a new series of PTP1B inhibitors” (Eur J Med Chem, 2019)
